A short description of data set [1]: Partition coefficient, P in n-octanol/phosphate buffer at pH 7.0.
Data set [2] is described as follows: Antioxidant spin trapping activity assessed as hydroxyl radical adducts formation by Fenton system. In kind it is physicochemical. Put shortly: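 Hydroxyl adducts: spin trap (40 mM, initial) with Fenton mix of FeSO4 (1 mM), EDTA (2 mM), H2O2 (0.2%); after 10 s diluted 1:1 with 300 mM phosphate buffer pH 7.4 containing 20 mM DTPA; ESR at sweep 80 G, modulation 0.21 G, microwave 20 mW, time constant 0.08 s, gain 2×10^4, 57 G/min.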

Data set [3] can be described thus: Antioxidant spin trapping activity assessed as alkoxyl radical adducts formation from ethanol. In kind it is physicochemical. Summed up:
(§1)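 Alkoxyl adducts by nucleophilic addition: spin trap (1 M, init. conc., in methanol or ethanol) incubated 10 s with FeCl3 (2 mM in the alcohol), then stopped by 1:20 dilution with phosphate buffer (0.3 M, pH 7.4, 20 mM DTPA); ESR recorded at 9.7 GHz, sweep width 80 G.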

Data set [4] in a line: Antioxidant spin trapping activity assessed as carbon centered radical adduct formation from methanol. In kind it is physicochemical. Put shortly:
(§2)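 Fenton-type generation of alcohol-derived carbon radicals: spin trap (40 mM, init. conc.), FeSO4 (1 mM), EDTA (2 mM), H2O2 (0.2%) in methanol or ethanol/water; stopped after 10 s by 1:1 dilution with 300 mM phosphate buffer pH 7.4 containing 20 mM DTPA; ESR: sweep 80 G, modulation 0.21 G, 20 mW, gain 4×10^4, 57 G/min.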

Data set [5] is described as follows: Antioxidant spin trapping activity assessed as carbon centered radical adduct formation from ethanol. It counts as physicochemical. Put shortly:
as §2

A short description of data set [6]: Antioxidant spin trapping activity assessed as carbon centered radical adduct formation from formate. In kind it is physicochemical. Summed up: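 CO2 anion radical adducts: spin trap (40 mM, init. conc.) with FeSO4 (1 mM), EDTA (2 mM), H2O2 (0.2%) in aqueous sodium formate (200 mM); reaction stopped after 10 s by 1:1 dilution into 300 mM phosphate buffer pH 7.4 with 20 mM DTPA, then ESR spectrum recorded (sweep width 80 G).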

The nature of data set [7]: Antioxidant spin trapping activity assessed as alkoxyl radical adducts formation from methanol. It counts as physicochemical. Put shortly: as §1

Structures are written as SMILES.

In data set [1], `CCOC(=O)C1(C)CCC=[N+]1[O-]` (stereo unspecified) returned a P of 0.15.
In data set [1], `CC1(C(N)=O)CCC=[N+]1[O-]` (stereo unspecified) returned a P of 0.016.
Consider `CCCC1(C(N)=O)CCC=[N+]1[O-]` (stereo unspecified), for which the outcome in data set [2], in data set [3], in data set [4], in data set [5] and in data set [6] was Active. In data set [1], this molecule showed a P of 0.211.
With `CCC1(C(N)=O)CCC=[N+]1[O-]` (stereo unspecified), the outcome in data set [2] and in data set [6] was Active. Further, the P in data set [1] stood at 0.056.
With `CCCCCC1(C(N)=O)CCC=[N+]1[O-]` (stereo unspecified), the result in data set [2], in data set [3], in data set [4], in data set [5], in data set [6] and in data set [7] was Active. The same molecule registered a P in data set [1] of 2.72.
For `CCCCC1(C(N)=O)CCC=[N+]1[O-]` (stereo unspecified), the outcome in data set [2] and in data set [6] was Active. The molecule further gave a P in data set [1] of 0.668.
